Compounds with a hit are over-represented: about 2.1% of the library has one in this group of screens.
RanGTP-Imp inh: disruptors of Ran-importin-beta complex formation – biochemical, FRET, CFP-Ran, YFP-importin-beta, homogeneous, primary screen | inhibition, % (no concentration beside the values) | actives 1.1% (n = 300,000) | cell-free CFP-Ran/YFP-importin-beta FRET ratio;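 active = more than half of the replicate wells show a fall in the fluorescence ratio signal beyond about 16%, limit read from the data, passing the limit was not always enough; inconclusive = exactly half of the replicate wells pass the set limit; inactive = fewer than half of replicates pass the limit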;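 also: 0% = DMSO wells and 100% = Ran loaded with GDP instead of GTP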
Runt-CBFb FRET: Runt domain-CBFb interaction inhibition; Q01196+Q13951; Cerulean-Runt/Venus-CBFb FRET ratio 530/480, 1 h; inhibition, % at 20 µM; actives 0.46% (n = 220,000);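 active = inhibition over about 50% at 20 µM in the single-dose screen, limit read from the data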;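 also: 0% = DMSO wells and 100% = excess unlabeled CBFb competitor control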
Target sequence (Q01196 whole entry, looked up, the tested form may be a part): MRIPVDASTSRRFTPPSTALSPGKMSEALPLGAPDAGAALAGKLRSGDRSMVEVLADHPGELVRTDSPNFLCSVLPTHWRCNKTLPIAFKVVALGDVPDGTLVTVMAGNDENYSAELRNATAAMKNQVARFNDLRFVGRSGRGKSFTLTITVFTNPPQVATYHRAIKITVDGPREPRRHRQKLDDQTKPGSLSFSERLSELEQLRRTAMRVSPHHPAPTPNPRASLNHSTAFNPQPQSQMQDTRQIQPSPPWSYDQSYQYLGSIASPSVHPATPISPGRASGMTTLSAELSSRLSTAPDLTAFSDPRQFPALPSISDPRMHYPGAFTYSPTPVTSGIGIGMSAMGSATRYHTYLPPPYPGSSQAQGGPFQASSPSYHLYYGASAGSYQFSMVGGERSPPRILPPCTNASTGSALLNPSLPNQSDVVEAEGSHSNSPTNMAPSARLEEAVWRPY
Target sequence (Q13951 whole entry, looked up, the tested form may be a part): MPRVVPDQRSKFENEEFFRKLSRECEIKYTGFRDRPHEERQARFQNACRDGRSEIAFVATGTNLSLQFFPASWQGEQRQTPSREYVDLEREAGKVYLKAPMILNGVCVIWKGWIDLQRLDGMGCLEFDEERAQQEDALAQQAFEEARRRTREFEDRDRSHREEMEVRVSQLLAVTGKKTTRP
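System: Cerulean-labeled Runt domain protein | Quantity: 100 nM of each labeled protein | Schedule: 1 h compound exposure, room temperature | Detection: Fluorescence energy transfer, 422 nm excitation, 530/480 nm emission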
Runt-SMMHC FRET: Runt domain-CBFb-SMMHC interaction inhibition; Q01196+Q13951; Cerulean-Runt/Venus-CBFb-SMMHC FRET ratio 530/480, 1 h; inhibition, % at 20 µM; actives 0.74% (n = 220,000); AID 1434;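 active = mean inhibition across duplicate retests at 20 µM reaching about 50%, limit read from the data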;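 also: 0% = DMSO wells and 100% = wells with excess untagged CBFb-SMMHC; inhibitors lower the FRET ratio by blocking Runt binding to CBFb-SMMHC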
proKLK7 act: activators of human kallikrein-7 zymogen. P49862. purified proKLK7, EDANS-DABCYL substrate fluorescence; 100% is mature enzyme control, 0% vehicle. activation, % at 7 µM. actives 0.9% (n = 370,000);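 active = activation above the mean of all tested compounds plus 3 SD, computed per campaign excluding outliers beyond control limits, cut at about 13% in these data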
MEX-5 binding: C. elegans MEX-5 TCR-2 RNA binding activity; MEX-5/FITC-TCR2 RNA binding, fluorescence polarization; stronger effect = lower value; actives 0.38% (n = 300,000); AID 1832; activity score (negative = inhibition of binding), % at 10 µM; Q9XUB2;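 active = inhibition past about -25% in most replicates, and total fluorescence under double the plate's negative control median, limit read from the data; inconclusive = replicates evenly split on the limit, or fluorescence at least double controls; inactive = too little inhibition in most replicates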;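 also: 0% = DMSO and -100% = 5 µM competing unlabeled TCR2 RNA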
KLK7 act conf: confirmation of human kallikrein-7 zymogen activators; AID 686949; activation, % at 7 µM; actives 68% (n = 3,200); purified proKLK7, EDANS-DABCYL substrate fluorescence; scaled: vehicle 0, mature enzyme 100; shares compounds with proKLK7 act;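 active = activation, as change over the incubation, above the mean of all tested compounds plus 3 SD, cut at about 13% in these data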
EDANS-DABCYL int: fluorescence interference counter-screen for KLK7 activators | shares compounds with proKLK7 act | EDANS-DABCYL substrate fluorescence interference, no enzyme, 4 h; solvent 0%, active enzyme control 100% | activation, % at 7 µM | actives 80% (n = 3,200);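 active = activation above the all-compound mean plus 3 SD, ignoring values outside control-based bounds, cut at about 4.8% in these data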;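 also: value is the 4 h activation minus the activation read at time zero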
EDANS interf: counter-screen for kallikrein-7 activators: EDANS-DABCYL interference, dose response | EDANS-DABCYL peptide fluorescence interference, no enzyme | EC50, µM | shares compounds with proKLK7 act | actives 20% (n = 250) | AID 720493;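 active = compounds that raise the fluorescence signal in this interference counterscreen, with EC50 at or below 10 µM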;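 also: intact quenched peptide substrate alone read at 355 nm excitation and 520 nm emission; signal is fluorescence gain from T0 to T4 after four hours at room temperature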
* hit, by the source's call; ? = inconclusive; / = no result given.

SMILES	RanGTP-Imp inh	Runt-CBFb FRET	Runt-SMMHC FRET	proKLK7 act	MEX-5 binding	KLK7 act conf	EDANS-DABCYL int	others
CC(=O)c1cc2cc(O)ccc2o1	-2.7	32.3	70.1*	83.0*	/	70.6*	64.0*
COc1ccc2c(OC)c3ccoc3nc2c1OC	0.3	0.5	0.3	26.8*	-0.3	31.2*	62.0*
O=C1c2ccccc2NC(c2ccco2)N1NS(=O)(=O)c1ccccc1 (centres undefined)	0.6	-2.0	1.9	14.2*	-0.2	2.6	4.8*
C=CCN(CC=C)Cc1c(O)ccc2c(=O)c(-c3ccccc3)coc12	-1.4	/	/	37.6*	0.5	25.6*	28.6*
Cc1ccccc1NC(=O)COc1ccc2c(c1)OC(C)(C)CC2=O	-3.3	0.4	-3.5	-0.1	-0.1	/	/
CCOc1ccc(/C=C(\C#N)C(=O)NC2CC2)c(OCC)c1	3.2	/	/	0.2	2.5	/	/
CC1=NN(C(N)=S)C(=O)C1N=Nc1ccc([N+](=O)[O-])cc1 (centres undefined)	-2.9	/	/	/	-1.0	/	/
Cc1nc2sc(C(=O)c3ccccc3)c(N)c2c(C)c1C	-0.2	53.9*	2.6	50.4*	-2.3	-17.7	-0.2
CC1CC(NC(=O)c2cc3c(=O)n4ccccc4nc3n2C)CC(C)(C)C1 (centres undefined)	7.2	/	/	-83.5	0.0	/	/
O=C1Nc2ccc(S(=O)(=O)NCc3ccccn3)c3cccc1c23	6.7	22.1	29.4	15.8*	-1.5	72.1*	72.4*
CSc1nnc(-c2cccn(Cc3ccccc3)c2=O)o1	5.6	1.6	3.9	12.7*	2.5	25.7*	38.1*
CC(C)CCNC(=O)COc1ccc2c(c1)C(=O)CC(C)(C)O2	3.5	1.4	3.9	39.5*	-2.1	34.8*	46.7*
Cc1cccn2c(=O)c3cc(C(=O)NC4CCCC4)c(=N)n(CCCN4CCOCC4)c3nc12	175.0*	/	/	34.7*	0.0	9.1	12.2*
CCC(NC(=O)COc1cc2c(c3oc(=O)c(C)c(C)c13)CCC(C)(C)O2)C(=O)O (centres undefined)	-0.8	/	/	37.6*	3.3	72.7*	73.6*
O=C1NC(C2CC3C=CC2C3)Nc2ccccc21 (centres undefined)	/	/	/	23.5*	/	25.1*	21.1*	EDANS interf=>69.4
CC(O)(c1cccnc1)c1nc(/C=C/c2ccccc2)cs1 (centres undefined)	/	/	/	0.1	/	/	/
C[C@@H]1C(c2ccc(F)cc2)=NN(c2ccccc2)[C@H]1C(=O)N1CCOC1=O	/	/	/	21.3*	/	12.6*	24.1*
CCc1cccc2cc3c(N)c(C(=O)Nc4ccc(S(=O)(=O)N5CCCC5)cc4)sc3nc12	-61.8	24.0	-80.2	119.2*	-24.3	61.6*	56.9*
COc1c2ccoc2nc2c(OC)c(OCC(O)C(C)(C)O)ccc12 (centres undefined)	/	1.0	1.8	21.8*	/	40.8*	38.9*
Cc1cccn2c(=O)c3cc(C(=O)NCCN4CCOCC4)n(Cc4ccccc4)c3nc12	/	1.7	6.5	/	/	/	/
c1ccc(CCNc2ccnc3cc4ccccc4cc23)cc1	151.9*	36.5	92.9*	32.1*	-1.8	-36.4	-52.1
Cc1ccccc1Oc1ccc2c(c1)[C@@H]1C[C@H](N(C)C(=O)Nc3cc(Cl)cc(Cl)c3)[C@H]([C@H](C)O)C(=O)N1CC2	/	/	/	0.2	/	/	/
CC(C)(O)C(O)COc1c2ccoc2cc2oc(=O)ccc12 (centres undefined)	2.9	0.7	-0.4	1.8	1.9	/	/
COc1ccc(Br)cc1/C=N/Nc1cccc(C(=O)O)c1	-1.5	2.4	2.1	-0.4	/	/	/
Cc1ccc(-c2cc(C(=O)O)c3ccccc3n2)s1	-0.9	/	/	54.1*	0.2	63.5*	70.7*
